From PubChem BioAssay
STAT1 activator: activators of IFN-gamma induced STAT1 signaling; NIH 3T3 STAT1-luciferase reporter, luminescence; 100% = IFN-gamma alone, no compound; activation (% of control), % at 5.5 µM; actives 2.6% (n = 200,000); AID 932;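 active = activation above the screen-wide mean activation plus 3 SD, cut at about 130% in these data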;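 note: raw ratio to IFN-gamma control signal so 100% means no change and 0% no light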
STAT3 blocker: inhibitors of IL-6 induced STAT3 signaling; U3A cells, IL-6 STAT3-luciferase reporter, luminescence; host cell line lacks STAT1; actives 0.89% (n = 190,000); AID 862; inhibition, % at 5.5 µM;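 active = inhibition above the mean inhibition across all screened compounds plus 3 SD, cut at about 44% in these data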;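 note: 0% = DMSO only wells and 100% = 100 µM nifuroxazide control wells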
STAT1 inh: inhibitors of IFN-gamma induced STAT1 signaling; actives 0.35% (n = 200,000); NIH 3T3 STAT1-luciferase reporter, luminescence; AID 920; inhibition, % at 5.5 µM;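 active = inhibition above a set limit, the mean inhibition across all tested compounds plus 3 SD, cut at about 34% in these data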;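 note: 0% = IFN-gamma with DMSO and 100% = IFN-gamma with 300 µM nifuroxazide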
APP 5'UTR act: activates APP 5'UTR luciferase reporter. activation, % at 2 µM. SH-SY5Y APP 5'UTR luciferase reporter, luminescence; zero percent = DMSO vehicle wells. actives 1% (n = 190,000);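 active = activation above a set limit, based on mean plus 3 SD of controls, cut at about 140% in these data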
STAT3 act: increases IL-6 driven STAT3 reporter signal. U3A cells, IL-6 STAT3-luciferase reporter, luminescence; 100% = signal with IL-6 EC80 alone. activation (% of control), % at 5.6 µM. actives 0.91% (n = 190,000);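 active = activation above the screen-wide mean of compound activation plus 3 SD, cut at about 130% in these data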;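 note: 0% = background luminescence of wells with medium and substrate only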
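Material: STAT1-lacking human U3A cells, STAT3 luciferase reporter | Benchmarks: IL-6-only wells as 100% reference | Probe or stimulus: IL-6 (33 ng/mL) | Timing: Compound 1 h, then IL-6 6 h at 37 °C | Detection: Luminescence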
NF-kB expr up: NF-kB expression increase, human neuronal cells | fold change at 12.5 µM | NF-kB reporter expression; hits give high values | actives 1.6% (n = 190,000); in the data active = fold change above about 3.3
STAT1 activ conf: STAT1 activation, confirmation assay | shares compounds with STAT1 activator | NIH 3T3 STAT1-luciferase reporter, IFN-gamma potentiation, luminescence; 100% = IFN-gamma EC80 alone, no compound | activation (% of control), % at 5.7 µM | actives 97% (n = 1,200);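 active = activation above a set limit carried over from the earlier primary STAT1 screen, cut at about 140% in these data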;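 note: simple ratio to median IFN-gamma plus DMSO wells so 0% means no light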
NFkB act: counter-screen for STAT1 activators: NF-kappaB activation | actives 43% (n = 1,200) | AID 1306 | shares compounds with STAT1 activator | activation (% of control), % at 5.7 µM | HEK293T NF-kB luciferase reporter, TNF-alpha stimulated, luminescence; 100% = TNF-alpha with vehicle only;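 active = activation above the mean of solvent-only control wells plus 3 SD, set per campaign, cut at about 130% in these data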;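 note: TNF-alpha given at a submaximal dose yielding about 80% of full reporter signal; values are well signal over median control so 100% means no change and 0% no light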
STAT3 act STAT1c: activates human STAT3, counter-screen to STAT1 activators | shares compounds with STAT1 activator | U3A cells STAT3-luciferase reporter, IL-6, luminescence; cells lack STAT1; 100 = IL-6 alone, no compound effect | activation (% of control), % at 5.7 µM | actives 46% (n = 1,200);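 active = activation above the solvent-only control well mean plus 3 SD, set per plate batch, cut at about 110% in these data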;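 note: 0% = no luminescence and 100% = median IL-6 plus DMSO wells; higher means more STAT3 reporter activation so hits are non-selective activators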
Numbers without * were called inactive. A selection: hits, their analogues and other compounds. The true share with any hit is near 5.1%.

`CC(=O)NCCN=C(C)c1sc2ccccc2c1O` gave STAT1 activator 114.4, STAT3 blocker -2.6, STAT1 inh -15.8, APP 5'UTR act 48.4, STAT3 act 104.6 and NF-kB expr up 1.65.
Screening CC(=O)N/C(=C/c1ccc2c(c1)OCO2)C(=O)NCc1ccccc1 returned STAT1 activator 102.7, STAT3 blocker 3.6, STAT1 inh -4.3, APP 5'UTR act 10.3, STAT3 act 101.5 and NF-kB expr up 1.2.
For Cc1ccc(CC2S/C(=C(/C#N)C(=O)NCc3ccco3)N(c3ccccc3)C2=O)cc1 (stereo not given) the results were STAT1 activator 99.6, STAT3 blocker 13.8, STAT1 inh 0.4, APP 5'UTR act 3.7, STAT3 act 96.5 and NF-kB expr up 1.02.
`CCCC(=O)N1CCN(c2ccc(NC(=O)c3cccs3)cc2Cl)CC1` gave STAT1 activator 88.5, STAT3 blocker 9.4, STAT1 inh 12.1, APP 5'UTR act -2.5, STAT3 act 96.8 and NF-kB expr up 0.75.
`COc1ccc2oc(C(=O)c3ccccc3)c(N)c2c1` gave STAT1 activator 173.6*, STAT3 blocker 11.0, STAT1 inh -80.7, APP 5'UTR act 144.5*, STAT3 act 94.2, NF-kB expr up 6.13*, STAT1 activ conf 175.5*, NFkB act 141.5* and STAT3 act STAT1c 106.8.
For c1ccc(Cn2c(-c3ccco3)nc3nc4ccccc4nc32)cc1 the results were STAT1 activator 152.3*, STAT3 blocker 2.9, STAT1 inh -57.5, APP 5'UTR act 61.4, STAT3 act 101.8, NF-kB expr up 2.14, STAT1 activ conf 158.2*, NFkB act 126.9 and STAT3 act STAT1c 115.2*.
For Cc1scc(C(=O)N/N=C/c2ccc(Cl)s2)c1C the results were STAT1 activator 151.0*, STAT3 blocker -6.4, STAT1 inh -58.2, APP 5'UTR act 128.1, STAT3 act 105.4, NF-kB expr up 1.19, STAT1 activ conf 180.7*, NFkB act 130.2 and STAT3 act STAT1c 101.6.
Screening Brc1ccccc1OCCCn1cnc2ccccc21 returned STAT1 activator 157.6*, STAT3 blocker -2.4, STAT1 inh -78.6, APP 5'UTR act 73.3, STAT3 act 101.9, NF-kB expr up 6.73*, STAT1 activ conf 185.5*, NFkB act 137.8* and STAT3 act STAT1c 107.5.
For CCCCNC(=S)Nc1ccc(-c2nc3ccc(C)cc3s2)cc1 the results were STAT1 activator 151.2*, STAT3 blocker 26.3, STAT1 inh -56.6, APP 5'UTR act 180.4*, STAT3 act 80.0, NF-kB expr up 10.6*, STAT1 activ conf 210.2*, NFkB act 142.8* and STAT3 act STAT1c 100.5.
Screening O=C(NCc1cccnc1)/C(=C\c1ccc(-c2ccc(Cl)c(Cl)c2)o1)S(=O)(=O)c1ccccc1 returned STAT1 activator 86.1, STAT3 blocker 12.4, STAT1 inh 15.4, APP 5'UTR act -15.3, STAT3 act 92.2 and NF-kB expr up 0.14.
COc1ccc(N(C(=O)c2cc3ccccc3oc2=O)C2C=CS(=O)(=O)C2)c(OC)c1 (stereo not given) was read as STAT1 activator 95.2, STAT3 blocker -5.0, STAT1 inh 5.0, APP 5'UTR act -5.3, STAT3 act 105.5 and NF-kB expr up 1.21.
For Cc1nn(Cc2ccccc2Cl)c(Cl)c1C(=O)NCCc1ccccc1 the results were STAT1 activator 172.8*, STAT3 blocker -5.3, STAT1 inh -81.9, STAT3 act 104.8, NF-kB expr up 3.49*, STAT1 activ conf 193.3*, NFkB act 119.9 and STAT3 act STAT1c 140.9*.
Screening CCOC(=O)c1c(NC(=O)COc2cccc3c2CCN(CC)C3=O)sc2c1CCC2 returned STAT1 activator 101.0, STAT3 blocker 5.4, STAT1 inh -1.1, APP 5'UTR act 6.4, STAT3 act 97.3 and NF-kB expr up 0.65.
Screening COc1ccc(NC(=O)c2oc3ccccc3c2NC(=O)c2ccc3c(c2)OCO3)cc1 returned STAT1 activator 96.9, STAT3 blocker 22.0, STAT1 inh 3.4, APP 5'UTR act -6.1, STAT3 act 84.2 and NF-kB expr up 0.48.
CC(=Nc1ccc(O)cc1)c1sc2ccccc2c1O was read as STAT1 activator 169.6*, STAT3 blocker 17.8, STAT1 inh -76.5, APP 5'UTR act 170.7*, STAT3 act 92.9, NF-kB expr up 13.3*, STAT1 activ conf 230.5*, NFkB act 150.1* and STAT3 act STAT1c 104.1.
O=C(NN/C(=N/S(=O)(=O)c1ccc(Cl)cc1)c1ccccc1)c1ccc(O)cc1 was read as STAT1 activator 151.8*, STAT3 blocker 9.6, STAT1 inh -59.0, APP 5'UTR act 128.9, STAT3 act 92.2, NF-kB expr up 1.28, STAT1 activ conf 154.1*, NFkB act 107.6 and STAT3 act STAT1c 111.3*.
Screening Cc1ccc(C(C(=O)NC(C)(C)C)N(Cc2ccco2)C(=O)CCC(=O)Nc2nccs2)cc1 (stereo not given) returned STAT1 activator 105.1, STAT3 blocker 1.4, STAT1 inh -5.5, APP 5'UTR act -3.5 and STAT3 act 101.5.
`Cc1ccc(-c2cc(C(=O)Nc3ccc(S(=O)(=O)Nc4nccs4)cc3)c3ccccc3n2)c(C)c1` gave STAT1 activator 97.5, STAT3 blocker -4.9, STAT1 inh 2.8, APP 5'UTR act -0.1, STAT3 act 99.8 and NF-kB expr up 1.28.
`CS(=O)(=O)N1N=C(c2ccc(Br)cc2)CC1c1ccc2c(c1)OCO2` (stereo not given) gave STAT1 activator 154.6*, STAT3 blocker -4.2, STAT1 inh -60.7, APP 5'UTR act 111.0, STAT3 act 113.7, NF-kB expr up 5.45*, STAT1 activ conf 202.9*, NFkB act 135.5* and STAT3 act STAT1c 124.7*.
Screening CN1CCN(c2ccc(NC(=O)CSc3ccccc3)cc2F)CC1 returned STAT1 activator 158.2*, STAT3 blocker -1.4, STAT1 inh -63.3, APP 5'UTR act 175.3*, STAT3 act 105.6, NF-kB expr up 1.05, STAT1 activ conf 182.7*, NFkB act 125.7 and STAT3 act STAT1c 127.7*.
Screening O=C1C(C=Nc2ccccc2)=C(O)c2ccccc21 returned STAT1 activator 162.7*, STAT3 blocker 38.6, STAT1 inh -59.8, APP 5'UTR act 102.7, STAT3 act 68.5, NF-kB expr up 2.57, STAT1 activ conf 243.6*, NFkB act 124.7 and STAT3 act STAT1c 125.5*.
`CCOc1ccccc1NC(=S)Nc1ncccc1C` gave STAT1 activator 97.6, STAT3 blocker 4.4, STAT1 inh 2.6, APP 5'UTR act 0.2, STAT3 act 95.7 and NF-kB expr up 1.36.
